We go through 14 molecules from ChEMBL document CHEMBL1817612, “Inhibitory potential of chemical substitutions at bioinspired sites of β-D-galactopyranose on neoglycoprotein/cell surface binding of two classes of medically relevant lectins” (Bioorg Med Chem, 2011).

Data set [1] addresses Galectin-3 (Homo sapiens) (UniProt P17931). Put plainly: Inhibition of galectin-3 binding to biotinylated lectin at cell surface of human Jurkat T-cells at 2 mM by fluorometric analysis. In kind it is cell-based. The essentials:
(§1)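 Recombinant biotinylated galectin-3, at a concentration set by titration, was bound to 5 × 10⁴ Jurkat or SW480 cells per assay, with or without compound. Lactose was run in parallel as reference. A fluorescent second-step reagent gave percent positive cells and mean fluorescence intensity by flow cytometry. Negative controls omitted labeled lectin, and non-cognate sugars served as osmolarity controls.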

The target is the same in data set [2]. Put plainly: Ratio IC50 for lactose to compound for galectin-3 binding to biotinylated neoglycoprotein with p-isothiocyanatophynyl lactoside assessed as lectin-neoglycoprotein complex formation after 1 hr by spectrophotometric analysis. Summed up:
(§2)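 Lactosylated BSA (p-isothiocyanatophenyl lactoside, about 26 sugars per carrier) was adsorbed to wells from PBS overnight at 4 °C. Biotinylated lectin, at a concentration from titration, was incubated 1 h at 37 °C with up to nine compound concentrations. Bound lectin was read spectrophotometrically. Glycocluster concentration was normalized to sugar content, and lactose served as internal reference. Triplicates were run in up to five series.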

Data set [3] deals with Jurkat. Briefly: Inhibition of Viscum album agglutinin binding to biotinylated lectin at cell surface of human Jurkat T-cells at 1 mM by fluorometric analysis. In kind it is cell-based. Summed up: (§3)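 Biotinylated mistletoe lectin (VAA, purified from dried leaves on lactosylated Sepharose) was bound to 5 × 10⁴ Jurkat cells per assay at 2.5 µg/ml, with or without compound. Staining was detected with a fluorescent second-step reagent by flow cytometry, as percent positive cells and mean fluorescence intensity. Controls were lactose/galactose, non-cognate sugars for osmolarity, and omission of labeled lectin.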

Data set [4] concerns Viscum album. Put plainly: Ratio IC50 for lactose to compound for Viscum album agglutinin binding to biotinylated neoglycoprotein with p-isothiocyanatophynyl lactoside assessed as lectin-neoglycoprotein complex formation after 1 hr by spectrophotometric analysis. The essentials:
as §2

Data set [5] has as its target T1, Galectin-8 (Homo sapiens) (UniProt O00214).
T1 sequence (whole entry): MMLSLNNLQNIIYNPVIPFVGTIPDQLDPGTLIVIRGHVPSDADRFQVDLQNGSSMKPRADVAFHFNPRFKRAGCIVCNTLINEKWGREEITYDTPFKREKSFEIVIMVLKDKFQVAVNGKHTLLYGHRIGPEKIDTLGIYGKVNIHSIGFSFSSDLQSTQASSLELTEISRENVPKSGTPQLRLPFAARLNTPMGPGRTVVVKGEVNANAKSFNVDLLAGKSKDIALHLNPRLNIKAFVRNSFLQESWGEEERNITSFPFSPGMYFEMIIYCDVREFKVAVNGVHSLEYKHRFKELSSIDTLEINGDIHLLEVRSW
Put plainly: (§4) Inhibition of galectin-8 binding to biotinylated lectin at cell surface of human SW480 cells at 2 mM by fluorometric analysis. In kind it is cell-based. The essentials:
(§5)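 Biotinylated recombinant galectin-8 (1 µg/ml) or galectin-9 (40 µg/ml) was bound to 5 × 10⁴ SW480 cells per assay, with or without compound at 2 mM. Lactose was run in parallel. Staining via a fluorescent second-step reagent was quantified as percent positive cells and mean fluorescence intensity. Controls were omission of lectin and non-cognate sugars.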

In data set [6] the target is Galectin-9 (Homo sapiens) (UniProt O00182). Briefly: Ratio IC50 for lactose to compound for galectin-9 binding to biotinylated neoglycoprotein with p-isothiocyanatophynyl lactoside assessed as lectin-neoglycoprotein complex formation after 1 hr by spectrophotometrically relative to lactose. The essentials:
as §2

For data set [7] the target is unchanged. Put plainly: Inhibition of galectin-9 binding to biotinylated lectin at cell surface of human SW480 cells at 2 mM by fluorometric analysis. In kind it is cell-based. Summed up: as §5
Data set [8] has as its target T1, Galectin-8 (Homo sapiens). Put plainly: Ratio IC50 for lactose to compound for galectin-8 binding to biotinylated neoglycoprotein with p-isothiocyanatophynyl lactoside assessed as lectin-neoglycoprotein complex formation after 1 hr by spectrophotometric analysis. The essentials: as §2
Data set [9] relates to SW480. Put plainly: (§6) Cytotoxicity against human SW480 cells assessed as cell viability at 2 mM after 48 hrs by MTT assay. Type of data set: cell-based. The note with it: sw480, 48 h, 2000 µM. Summed up:
(§7)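 SW480 human colon adenocarcinoma cell aliquots were cultured 48 h with no addition (control) or with test compound added to the medium at 1, 2, 5 or 10 mM. Galactose and lactose were run as controls. Growth was read spectrophotometrically with MTT (0.5 mg/ml) and expressed relative to the untreated control. Triplicates were run in three independent series.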

Data set [10] can be described thus: Cytotoxicity against human SW480 cells assessed as growth inhibition at 5 mM after 48 hrs by MTT assay. To be noted: read-out: GI. Type of data set: cell-based. Summed up: as §7
A short description of data set [11]: as §6. Type of data set: cell-based. To be noted: SW480 cells, read-out: GI. Summed up: as §7
For data set [12], the system named is Jurkat. Briefly: Inhibition of Viscum album agglutinin binding to biotinylated lectin at cell surface of human Jurkat T-cells at 2.5 ug/ml by fluorometric analysis. In kind it is cell-based. Summed up: as §3
Data set [13] has as its target Galectin-3 (Homo sapiens) (UniProt P17931). Briefly: Inhibition of galectin-3 binding to biotinylated lectin at cell surface of human SW480 cells at 15 uM by fluorometric analysis. In kind it is cell-based. The essentials:
as §1

For data set [14] the target is unchanged. Put plainly: Inhibition of galectin-3 binding to biotinylated lectin at cell surface of human Jurkat T-cells at 15 uM by fluorometric analysis. Type of data set: cell-based. Summed up:
as §1

Data set [15] is described as follows: Cytotoxicity against human SW480 cells assessed as growth inhibition at 1 mM after 48 hrs by MTT assay. In kind it is cell-based. The note with it: read-out: GI. Summed up:
as §7

Data set [16] deals with Galectin-3 (Homo sapiens) (UniProt P17931). Put plainly: Inhibition of galectin-3 binding to biotinylated lectin at cell surface of human Jurkat T-cells at 1 mM by fluorometric analysis relative to lactose. Type of data set: cell-based. The essentials:
as §1

The target is the same in data set [17]. Put plainly: Inhibition of galectin-3 binding to biotinylated lectin at cell surface of human SW480 cells at 100 uM by fluorometric analysis. In kind it is cell-based. Summed up: as §1
Data set [18] has the same target. Briefly: Inhibition of galectin-3 binding to biotinylated lectin at cell surface of human Jurkat T-cells at 100 uM by fluorometric analysis. Type of data set: cell-based. Summed up: as §1
In data set [19] the target is Galectin-8 (Homo sapiens) (UniProt O00214). The description is as §4. In kind it is cell-based. Summed up: as §5
This is another data set of the same source.

Data set [20] concerns the target Galectin-1 (Homo sapiens) (UniProt P09382). Put plainly: Ratio IC50 for lactose to compound for galectin-1 binding to biotinylated neoglycoprotein with p-isothiocyanatophynyl lactoside assessed as lectin-neoglycoprotein complex formation after 1 hr by spectrophotometric analysis. Summed up:
as §2

Calls of active or inactive are those of the source. The rule behind the calls is not given here.

Sequence of Galectin-9 (Homo sapiens) (O00182 whole entry): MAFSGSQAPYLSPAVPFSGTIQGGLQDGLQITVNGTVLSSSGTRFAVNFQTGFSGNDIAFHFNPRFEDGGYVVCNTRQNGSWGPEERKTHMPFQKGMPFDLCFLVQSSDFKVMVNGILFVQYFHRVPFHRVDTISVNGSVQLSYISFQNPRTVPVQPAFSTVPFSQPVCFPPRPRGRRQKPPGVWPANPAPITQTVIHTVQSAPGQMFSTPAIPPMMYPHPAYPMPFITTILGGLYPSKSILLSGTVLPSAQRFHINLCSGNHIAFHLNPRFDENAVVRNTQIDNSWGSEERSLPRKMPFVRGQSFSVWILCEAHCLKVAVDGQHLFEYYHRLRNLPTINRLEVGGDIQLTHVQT
Sequence of Galectin-3 (Homo sapiens) (P17931 whole entry): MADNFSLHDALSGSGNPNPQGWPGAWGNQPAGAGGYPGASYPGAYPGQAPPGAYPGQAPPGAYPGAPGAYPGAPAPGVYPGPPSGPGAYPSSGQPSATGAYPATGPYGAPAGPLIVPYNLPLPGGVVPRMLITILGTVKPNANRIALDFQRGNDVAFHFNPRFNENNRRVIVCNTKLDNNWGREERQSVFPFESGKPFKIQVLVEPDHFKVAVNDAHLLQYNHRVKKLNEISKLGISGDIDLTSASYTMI
Sequence of Galectin-1 (Homo sapiens) (P09382 whole entry): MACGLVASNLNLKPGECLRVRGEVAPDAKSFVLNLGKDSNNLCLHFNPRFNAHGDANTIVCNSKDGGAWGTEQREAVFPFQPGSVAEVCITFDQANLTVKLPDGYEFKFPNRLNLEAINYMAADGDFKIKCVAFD

For `C=C(C[C@@H]1O[C@H](CO)[C@H](O)[C@H](O)[C@H]1O)c1cccc([N+](=O)[O-])c1`, the inhibition entry in data set [1] is “inactive”.
For the molecule `Cc1nc(NC(=O)Cc2ccccc2)sc1[C@@H]1O[C@H](CO)[C@H](O)[C@H](O)[C@H]1O`, the Ratio IC50 in data set [2] was 1.1; in data set [4], 1.3. Moreover, the inhibition entry in data set [3] was “Active”.
`CC(C)(C)C(=O)c1cc(CO[C@@H]2O[C@H](CO)[C@H](O[C@@H]3O[C@H](CO)[C@H](O)[C@H](O)[C@H]3O)[C@H](O)[C@H]2O)on1`: the Ratio IC50 is 1.6 in [2], 1.7 in data set [6] and 2.2 in data set [8]. Also, the inhibition entry in [5] and in data set [7] was “Active” in each case.
Turning to `OC[C@@H]1O[C@H](C/C=C/c2cccc(/C=C/C[C@@H]3O[C@H](CO)[C@H](O)[C@H](O)[C@H]3O)c2)[C@@H](O)[C@H](O)[C@@H]1O`, the Ratio IC50 in data set [4] was 1.9.
In the case of `COc1ccc(C(=O)Nc2nc(C)c([C@@H]3O[C@H](CO)[C@H](O)[C@H](O)[C@H]3O)s2)cc1`, the Activity entry in [9] was “Non-toxic”. Further, the inhibition at 48 h, 5000 µM in [10] was found to be 50%.
For the molecule `O=C(NCc1cn([C@@H]2O[C@H](CO)[C@H](O[C@@H]3O[C@H](CO)[C@H](O)[C@H](O)[C@H]3O)[C@H](O)[C@H]2O)nn1)c1cc(C(=O)NCc2cn([C@@H]3O[C@H](CO)[C@H](O[C@@H]4O[C@H](CO)[C@H](O)[C@H](O)[C@H]4O)[C@H](O)[C@H]3O)nn2)cc(C(=O)NCc2cn([C@@H]3O[C@H](CO)[C@H](O[C@@H]4O[C@H](CO)[C@H](O)[C@H](O)[C@H]4O)[C@H](O)[C@H]3O)nn2)c1`, in data set [11], the inhibition at 48 h, 2000 µM worked out at 58%. Further, the Ratio IC50 in [2] is 8.4; in data set [6], 7.7; in [4], 6.2; in data set [8] it was 6.9. The inhibition entry in data set [12], in [13], in [5], in [14] and in [7] was “Active” throughout. Further, the inhibition at 48 h, 1000 µM in [15] is 75%. In [16], this molecule had a fold change (FC) of 7.
In the case of `Cc1nc(NC(=O)c2ccccc2)sc1[C@@H]1O[C@H](CO)[C@H](O)[C@H](O)[C@H]1O`, the Ratio IC50 in [2] was 1.3; in [4] it was 1.2. Further, the inhibition entry in data set [3] was “Active”.
For the molecule `Cc1nc(NS(=O)(=O)c2ccc3ccccc3c2)sc1[C@@H]1O[C@H](CO)[C@H](O)[C@H](O)[C@H]1O`, the Activity result in data set [9] is given as “Non-toxic”. Moreover, the inhibition at 48 h, 5000 µM in data set [10] worked out at 50%.
With `O=S(=O)(O)OCc1cn([C@H]2[C@@H](O)[C@@H](CO)O[C@@H](Sc3nc4ccccc4s3)[C@@H]2O)nn1`, in data set [6], the Ratio IC50 amounted to 1.4.
In the case of `O=C(O)c1cn([C@H]2[C@@H](O)[C@@H](CO)O[C@@H](Sc3nc4ccccc4s3)[C@@H]2O)nn1`, the inhibition at 48 h, 2000 µM in data set [11] worked out at 40%. For the same molecule, the Ratio IC50 in data set [2] came out at 1.4. For the same molecule, the inhibition at 48 h, 1000 µM in [15] is 70%.
Regarding `C#CCO[C@H]1[C@@H](O)[C@@H](CO)O[C@@H](Sc2ccccc2C(=O)OC)[C@@H]1O`, the Ratio IC50 in [2] amounted to 1.8. The inhibition at 48 h, 1000 µM in data set [15] was 10%.
In the case of LACTOSE, ANHYDROUS, the inhibition entry in [17], in data set [18], in [19] and in data set [7] was “Active” in each case. In addition, the inhibition result in data set [1] was “inactive”.
Take `O=C(CCSCCC(F)(F)C(F)(F)C(F)(F)C(F)(F)C(F)(F)C(F)(F)C(F)(F)C(F)(F)F)NC(CO[C@@H]1O[C@H](CO)[C@H](O)[C@H](O)[C@H]1O)(CO[C@@H]1O[C@H](CO)[C@H](O)[C@H](O)[C@H]1O)CO[C@@H]1O[C@H](CO)[C@H](O)[C@H](O)[C@H]1O`: the Ratio IC50 in data set [2] turned out to be 6.2; in data set [6] it was 5.1; in [20], 1.8; in data set [4], 2.2; in [8] it was 4.6. The inhibition result in data set [12], in [5] and in data set [7] was “Active” throughout. The molecule also yielded a fold change (FC) in data set [16] of 7.
For `C/C=C/[C@@H]1O[C@H](CO)[C@H](O)[C@H](O)[C@H]1O`, the Activity result in data set [9] is listed as “Non-toxic”. In addition, the inhibition at 48 h, 5000 µM in data set [10] stood at 50%.
